Reference: ChEMBL document CHEMBL4038305, “Benzoxaborole Antimalarial Agents. Part 5. Lead Optimization of Novel Amide Pyrazinyloxy Benzoxaboroles and Identification of a Preclinical Candidate” (J Med Chem, 2017)

Experiments:
[1] = system: Plasmodium berghei; assay: Antimalarial activity against Plasmodium berghei infected in Swiss Webster mouse assessed as mouse survival rate at 3.7 mg/kg administered once daily via oral gavage for 4 consecutive days beginning 1 hr after infection measured on day 4 post infection relative to control; format: functional
In short: (§1)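 P. berghei-infected erythrocytes taken from a previously infected mouse were injected intraperitoneally. Oral dosing, once daily for 4 consecutive days, began 1 h after infection, in polyethylene glycol 300/propylene glycol/water (55/25/20 by weight). Chloroquine at 30 mg/kg was the positive control, with a vehicle-only group. Percent survival was recorded daily from day 4 to day 20.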

[2] = system: Plasmodium berghei; assay: Antimalarial activity against Plasmodium berghei infected in Swiss Webster mouse assessed as mouse survival rate at 3.7 mg/kg administered once daily via oral gavage for 4 consecutive days beginning 1 hr after infection measured on day 6 post infection relative to control; format: functional; in short: as §1
[3] = system: Plasmodium berghei; assay: Antimalarial activity against Plasmodium berghei infected in Swiss Webster mouse assessed as mouse survival rate at 1.2 mg/kg administered once daily via oral gavage for 4 consecutive days beginning 1 hr after infection measured on day 7 post infection relative to control; format: functional
In short: (§2)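 Mice given an intraperitoneal injection of P. berghei-infected erythrocytes taken from a previously infected animal. Oral dosing once daily for 4 consecutive days, starting 1 h after infection. Vehicle: polyethylene glycol 300/propylene glycol/water (weight ratio 55/25/20). Percent survival recorded daily from day 4 to day 20. Chloroquine 30 mg/kg and vehicle-only groups served as controls.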

[4] = system: Plasmodium berghei; assay: Antimalarial activity against Plasmodium berghei infected in Swiss Webster mouse assessed as mouse survival rate at 11 mg/kg administered once daily via oral gavage for 4 consecutive days beginning 1 hr after infection measured on day 5 post infection relative to control; format: functional; in short: as §1
[5] = system: Plasmodium berghei; assay: Antimalarial activity against Plasmodium berghei infected in Swiss Webster mouse assessed as mouse survival rate at 0.4 mg/kg administered once daily via oral gavage for 4 consecutive days beginning 1 hr after infection measured on day 6 post infection relative to control; format: functional; in short: as §2
[6] = system: Plasmodium berghei; assay: Antimalarial activity against Plasmodium berghei infected in Swiss Webster mouse assessed as mouse survival rate at 1.2 mg/kg administered once daily via oral gavage for 4 consecutive days beginning 1 hr after infection measured on day 4 post infection relative to control; format: functional; in short: as §2
[7] = system: Plasmodium berghei; assay: Antimalarial activity against Plasmodium berghei infected in Swiss Webster mouse assessed as mouse survival rate at 100 mg/kg administered once daily via oral gavage for 4 consecutive days beginning 1 hr after infection measured on day 10 post infection relative to control; format: functional; in short: as §2
[8] = system: Plasmodium berghei; assay: Antimalarial activity against Plasmodium berghei infected in Swiss Webster mouse assessed as mouse survival rate at 1.2 mg/kg administered once daily via oral gavage for 4 consecutive days beginning 1 hr after infection measured on day 6 post infection relative to control; format: functional; in short: as §2
[9] = system: Plasmodium berghei; assay: Antimalarial activity against Plasmodium berghei infected in Swiss Webster mouse assessed as mouse survival rate at 33 mg/kg administered once daily via oral gavage for 4 consecutive days beginning 1 hr after infection measured on day 9 post infection relative to control; format: functional; in short: as §1
[10] = system: Plasmodium berghei; assay: Antimalarial activity against Plasmodium berghei infected in Swiss Webster mouse assessed as mouse survival rate at 33 mg/kg administered once daily via oral gavage for 4 consecutive days beginning 1 hr after infection measured on day 10 post infection relative to control; format: functional; in short: as §1
[11] = system: Plasmodium berghei; assay: Antimalarial activity against Plasmodium berghei infected in Swiss Webster mouse assessed as mouse survival rate at 33 mg/kg administered once daily via oral gavage for 4 consecutive days beginning 1 hr after infection measured on day 5 post infection relative to control; format: functional; in short: as §1
[12] = system: Plasmodium berghei; assay: Antimalarial activity against Plasmodium berghei infected in Swiss Webster mouse assessed as mouse survival rate at 33 mg/kg administered once daily via oral gavage for 4 consecutive days beginning 1 hr after infection measured on day 7 post infection relative to control; format: functional; in short: as §1
[13] = system: Plasmodium berghei; assay: Antimalarial activity against Plasmodium berghei infected in Swiss Webster mouse assessed as mouse survival rate at 1.2 mg/kg administered once daily via oral gavage for 4 consecutive days beginning 1 hr after infection measured on day 5 post infection relative to control; format: functional; in short: as §2
[14] = system: Plasmodium berghei; assay: Antimalarial activity against Plasmodium berghei infected in Swiss Webster mouse assessed as mouse survival rate at 11 mg/kg administered once daily via oral gavage for 4 consecutive days beginning 1 hr after infection measured on day 4 post infection relative to control; format: functional; in short: as §1
[15] = system: Plasmodium berghei; assay: Antimalarial activity against Plasmodium berghei infected in Swiss Webster mouse assessed as mouse survival rate at 100 mg/kg administered once daily via oral gavage for 4 consecutive days beginning 1 hr after infection measured on day 5 post infection relative to control; format: functional; in short: as §2
[16] = system: Plasmodium berghei; assay: Antimalarial activity against Plasmodium berghei infected in Swiss Webster mouse assessed as mouse survival rate at 100 mg/kg administered once daily via oral gavage for 4 consecutive days beginning 1 hr after infection measured on day 7 post infection relative to control; format: functional; in short: as §2
[17] = system: Plasmodium berghei; assay: Antimalarial activity against Plasmodium berghei infected in Swiss Webster mouse assessed as mouse survival rate at 100 mg/kg administered once daily via oral gavage for 4 consecutive days beginning 1 hr after infection measured on day 12 post infection relative to control; format: functional; in short: as §2
[18] = system: Plasmodium berghei; assay: Antimalarial activity against Plasmodium berghei infected in Swiss Webster mouse assessed as mouse survival rate at 200 mg/kg administered once daily via oral gavage for 4 consecutive days beginning 1 hr after infection measured on day 8 post infection relative to control; format: functional; in short: as §1
[19] = system: Plasmodium berghei; assay: Antimalarial activity against Plasmodium berghei infected in Swiss Webster mouse assessed as mouse survival rate at 200 mg/kg administered once daily via oral gavage for 4 consecutive days beginning 1 hr after infection measured on day 14 post infection relative to control; format: functional; in short: as §1
[20] = system: Plasmodium berghei; assay: Antimalarial activity against Plasmodium berghei infected in Swiss Webster mouse assessed as mouse survival rate at 200 mg/kg administered once daily via oral gavage for 4 consecutive days beginning 1 hr after infection measured on day 7 post infection relative to control; format: functional; in short: as §1
[21] = system: Plasmodium berghei; assay: Antimalarial activity against Plasmodium berghei infected in Swiss Webster mouse assessed as mouse survival rate at 100 mg/kg administered once daily via oral gavage for 4 consecutive days beginning 1 hr after infection measured on day 14 post infection relative to control; format: functional; in short: as §2
[22] = Metabolic stability in rat hepatocytes at 22 uM after 44 hrs; format: ADME, cell-based, Hepatocyte
[23] = system: Plasmodium berghei; assay: Antimalarial activity against Plasmodium berghei infected in Swiss Webster mouse assessed as mouse survival rate at 11 mg/kg administered once daily via oral gavage for 4 consecutive days beginning 1 hr after infection measured on day 9 post infection relative to control; format: functional; in short: as §1
[24] = system: Plasmodium berghei; assay: Antimalarial activity against Plasmodium berghei infected in Swiss Webster mouse assessed as mouse survival rate at 0.1 mg/kg administered once daily via oral gavage for 4 consecutive days beginning 1 hr after infection measured on day 7 post infection relative to control; format: functional; in short: as §2
[25] = system: Plasmodium berghei; assay: Antimalarial activity against Plasmodium berghei infected in Swiss Webster mouse assessed as mouse survival rate at 0.1 mg/kg administered once daily via oral gavage for 4 consecutive days beginning 1 hr after infection measured on day 5 post infection relative to control; format: functional; in short: as §2
[26] = system: Plasmodium berghei; assay: Antimalarial activity against Plasmodium berghei infected in Swiss Webster mouse assessed as mouse survival rate at 33 mg/kg administered once daily via oral gavage for 4 consecutive days beginning 1 hr after infection measured on day 13 post infection relative to control; format: functional; in short: as §1
[27] = system: Plasmodium berghei; assay: Antimalarial activity against Plasmodium berghei infected in Swiss Webster mouse assessed as mouse survival rate at 33 mg/kg administered once daily via oral gavage for 4 consecutive days beginning 1 hr after infection measured on day 14 post infection relative to control; format: functional; in short: as §1

Structure (SMILES) | survival at 3.7 mg/kg [1] | survival at 3.7 mg/kg [2] | survival at 1.2 mg/kg [3] | survival at 11 mg/kg [4] | survival at 0.4 mg/kg [5] | survival at 1.2 mg/kg [6] | survival at 100 mg/kg [7] | survival at 1.2 mg/kg [8] | survival at 33 mg/kg [9] | survival at 33 mg/kg [10] | survival at 33 mg/kg [11] | survival at 33 mg/kg [12] | survival at 1.2 mg/kg [13] | survival at 11 mg/kg [14] | survival at 100 mg/kg [15] | survival at 100 mg/kg [16] | survival at 100 mg/kg [17] | survival at 200 mg/kg [18] | survival at 200 mg/kg [19] | survival at 100 mg/kg [21] | further results
Cc1c(Oc2cnc(C(=O)N[C@@H](CO)CC(F)(F)F)cn2)ccc2c1B(O)OC2 | 100% | 100% | 0% | 100% | 100% | 100% | 100% | 100% | 100% | 60% | 100% | 100% | 100% | 100% | 100% | 100% |  |  |  |  | 
Cc1c(Oc2cnc(C(=O)NC(C)CO)cn2)ccc2c1B(O)OC2 (stereo not given) |  |  |  | 40% |  |  | 40% |  |  |  | 100% | 100% |  | 100% | 100% | 100% | 0% |  |  |  | 
CCC[C@H](CO)NC(=O)c1cnc(Oc2ccc3c(c2C)B(O)OC3)cn1 | 100% | 100% | 0% | 100% |  | 100% | 100% | 100% | 0% |  | 100% | 100% | 100% | 100% | 100% | 100% | 20% | 100% | 100% | 0% | survival at 200 mg/kg [20]: 100%
Cc1c(Oc2cnc(C(=O)N3CC(O)(C(C)C)C3)cn2)ccc2c1B(O)OC2 | 100% | 100% |  | 100% | 100% |  | 100% |  | 100% | 100% | 100% | 100% |  | 100% | 100% | 100% | 100% | 100% | 100% | 100% | Stability [22]: Stable; survival at 11 mg/kg [23]: 60%; survival at 0.1 mg/kg [24]: 0%; survival at 0.1 mg/kg [25]: 100%; survival at 200 mg/kg [20]: 100%; survival at 33 mg/kg [26]: 100%; survival at 33 mg/kg [27]: 0%
Cc1c(Oc2cnc(C(=O)N3CC(C)(O)C3)cn2)ccc2c1B(O)OC2 | 100% | 100% | 0% | 100% | 100% | 100% | 100% | 100% | 100% | 100% | 100% | 100% | 100% | 100% | 100% | 100% | 100% |  |  | 60% | Stability [22]: Stable; survival at 11 mg/kg [23]: 0%; survival at 0.1 mg/kg [24]: 0%; survival at 0.1 mg/kg [25]: 100%; survival at 33 mg/kg [26]: 100%; survival at 33 mg/kg [27]: 0%
